Publication PMC6099358 (Diabetes, Obesity & Metabolism, 2018)

Columns and labels:
[1] = tested on: Japanese participants with T1DM; assay: 24-hour urinary glucose excretion; format: in vivo, human; details: for placebo-corrected adjusted mean (95% CI) change from baseline in 24-hour UGE: Day 7
In short: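 Japanese adults with T1DM on multiple daily insulin injections, after a 2-week placebo run-in, were randomized 1:1:1:1 to oral test compound 2.5, 10 or 25 mg or placebo once each morning for 4 weeks. All urine was collected over 24 h at baseline and Days 1, 7 and 28. Day-7 change was analysed by ANCOVA (baseline covariate) with LOCF.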

[2] = Pharmacokinetics of empagliflozin in plasma; format: in vivo, human
In short: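 Blood and urine were sampled on Days 1 and 28 of 4-week once-daily oral dosing (2.5, 10, 25 mg). Concentrations were measured by validated LC-MS/MS. Steady state was judged from troughs on Days 2, 7, 14, 21, 27, 28 and 29. Cmax, AUC and t1/2,ss were derived non-compartmentally. Timepoint statistics required ≥2/3 of values within the validated range.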

[3] = tested on: Japanese participants with T1DM; assay: HbA1c and fasting plasma glucose; format: in vivo, human; details: Day 28
In short: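 During 4 weeks of once-daily oral test compound or placebo, blood was drawn for HbA1c on Days 1 and 28. FPG was sampled on Days −1, 1, 2, 7, 8, 14, 21, 28 and 29. Samples were assayed at a central laboratory. Changes from baseline were analysed by ANCOVA (treatment fixed, baseline covariate).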

[4] = tested on: Japanese participants with T1DM; assay: Weekly recorded insulin dose; format: in vivo, human; details: for recorded insulin dose adjusted mean difference vs placebo (95% CI): Week 4; for % of adjusted mean change from baseline in recorded insulin dose (reduction from baseline): within Week 4
In short: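 Participants recorded basal and bolus insulin doses in a diary. Weekly totals were compiled during 4 weeks of once-daily oral test compound or placebo. At randomization, HbA1c 7.5–<8% prompted a 10% cut in daily insulin; otherwise dosing was at investigator discretion. Changes were analysed by ANCOVA with baseline covariate.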

[5] = Body weight; format: in vivo, human; details: Day 28
In short: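 T1DM participants on multiple daily insulin injections took oral test compound or placebo once daily for 4 weeks. Body weight was measured on Day 28. Change from baseline was analysed by ANCOVA, with treatment as a fixed effect and baseline as a linear covariate.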

[6] = tested on: Japanese participants with T1DM; assay: Continuous glucose monitoring; format: in vivo, human; details: within Week 4, CGM
In short: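 A blinded professional CGM device was worn from Day −6 to Day 28 during once-daily oral test compound or placebo. Glucose exposure was taken as mean daily glucose AUC. Variability was taken as glucose interquartile range, plus % time at ≤70, >70 to ≤180 and >180 mg/dL. Week-4 changes from baseline are adjusted means.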

[7] = tested on: Japanese participants with T1DM; assay: Ketogenesis markers; format: in vivo, human; details: after 4 weeks of treatment
In short: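 Serum β-hydroxybutyrate was sampled on Days −1, 1, 7 and 8 and measured by a contract laboratory. The change from baseline in AUC0–24h was calculated on Day 7. Day-28 levels were measured among the laboratory safety parameters and summarised descriptively.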

[8] = tested on: Japanese participants with T1DM; assay: Adverse events and hypoglycaemic episodes during 4-week double-blind treatment; format: in vivo, human; details: 4 weeks
In short: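 In a double-blind, 4-week study, participants took test compound 2.5, 10 or 25 mg or placebo orally once daily. Adverse events were coded in MedDRA 19.1. Hypoglycaemic events were based on scheduled blood glucose tests and/or CGM. Special-interest events included genital and urinary infections and volume depletion. Severe hypoglycaemia and DKA were adjudicated externally. Results were summarised descriptively in all treated participants.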

[9] = tested on: Japanese participants with T1DM; assay: Laboratory safety parameters; format: in vivo, human; details: empagliflozin groups, Day 28
In short: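 Blood and urine were collected on Days 1, 7 and 28 of once-daily oral dosing with test compound or placebo. They were measured centrally and summarised descriptively in the treated set.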

[10] = tested on: participants with T2DM with established cardiovascular disease; details: cited from earlier work
[11] = tested on: Japanese participants with T2DM; details: 10 mg, Day 28, Japanese T2DM; cited from earlier work
[12] = tested on: participants with T1DM; details: vs placebo 4 [0.6%]; cited from earlier work

Structure (SMILES): OC[C@H]1O[C@@H](c2ccc(Cl)c(Cc3ccc(O[C@H]4CCOC4)cc3)c2)[C@H](O)[C@@H](O)[C@@H]1O [empagliflozin]
- placebo-corrected adjusted mean (95% CI) change from baseline in 24-hour UGE ([1]; 2.5 mg once daily): 65.10 [43.29, 86.90] g/24 h
- adjusted effect on UGE ([1]; 2.5 mg, Day 28, Japanese T1DM): 91.0 g/24 h
- placebo-corrected adjusted mean (95% CI) change from baseline in 24-hour UGE ([1]; 10 mg once daily): 81.19 [58.80, 103.58] g/24 h
- placebo-corrected adjusted mean (95% CI) change from baseline in 24-hour UGE ([1]; 25 mg once daily): 98.11 [75.91, 120.31] g/24 h
- exposure (AUC and Cmax) versus dose ([2]; after a single dose and at steady state): increased proportionally with dose
- Tmax ([2]; human, plasma, po): ~1.5 h
- time to steady state ([2]; once daily oral dosing, trough concentrations): ≤ 7 days
- time to peak plasma level after dosing ([2]; single and multiple oral doses, 2.5-25 mg): 1.5 h
- FPG adjusted mean difference vs placebo (95% CI) ([3]; 2.5 mg): -14.27 mg/dL
- HbA1c adjusted mean difference vs placebo (95% CI) ([3]; 2.5 mg): −0.20%
- FPG adjusted mean difference vs placebo (95% CI) ([3]; 10 mg): -43.63 mg/dL
- HbA1c adjusted mean difference vs placebo (95% CI) ([3]; 10 mg): −0.35%
- FPG adjusted mean difference vs placebo (95% CI) ([3]; 25 mg): -59.57 mg/dL
- HbA1c adjusted mean difference vs placebo (95% CI) ([3]; 25 mg): −0.20%
- recorded insulin dose adjusted mean difference vs placebo (95% CI) ([4]; 2.5 mg): −0.08 U/kg
- % of adjusted mean change from baseline in recorded insulin dose (reduction from baseline) ([4]; 2.5 mg): −20.5%
- recorded insulin dose adjusted mean difference vs placebo (95% CI) ([4]; 10 mg): −0.10 U/kg
- % of adjusted mean change from baseline in recorded insulin dose (reduction from baseline) ([4]; 10 mg): −23.3%
- recorded insulin dose adjusted mean difference vs placebo (95% CI) ([4]; 25 mg): −0.09 U/kg
- % of adjusted mean change from baseline in recorded insulin dose (reduction from baseline) ([4]; 25 mg): −24.2%
- body weight adjusted mean difference vs placebo (95% CI) ([5]; 2.5 mg): -1.37 kg
- body weight adjusted mean difference vs placebo (95% CI) ([5]; 10 mg): -1.47 kg
- body weight adjusted mean difference vs placebo (95% CI) ([5]; 25 mg): -1.70 kg
- IQR of glucose adjusted mean difference vs placebo (95% CI) ([6]; 2.5 mg): -23.08 mg/dL
- MDAUC of glucose adjusted mean difference vs placebo (95% CI) ([6]; 2.5 mg): -558 mg·h/dL
- IQR of glucose adjusted mean difference vs placebo (95% CI) ([6]; 10 mg): -13.08 mg/dL
- MDAUC of glucose adjusted mean difference vs placebo (95% CI) ([6]; 10 mg): -338 mg·h/dL
- IQR of glucose adjusted mean difference vs placebo (95% CI) ([6]; 25 mg): -22.09 mg/dL
- MDAUC of glucose adjusted mean difference vs placebo (95% CI) ([6]; 25 mg): -514 mg·h/dL
- highest individual serum BHB level [7]: approximately 0.8 mmol/L
- mean serum BHB levels ([7]; all doses): < 0.5 mmol/L
- Asymptomatic hypoglycaemia with PG ≤70 mg/dL, rate ([8]; 2.5 mg): 5.1 episodes per 30 days per participant
- Asymptomatic hypoglycaemia with PG ≤70 mg/dL, total number of episodes ([8]; 2.5 mg): 62 episodes
- Death ([8]; 2.5 mg): 0 (0) % (n) of participants
- Decreased renal function ([8]; 2.5 mg): 0 (0) % (n) of participants
- Events consistent with UTI ([8]; 2.5 mg): 0 (0) % (n) of participants
- Events consistent with genital infection ([8]; 2.5 mg): 7.7 (1) % (n) of participants
- Events consistent with volume depletion ([8]; 2.5 mg): 0 (0) % (n) of participants
- Hepatic injury ([8]; 2.5 mg): 0 (0) % (n) of participants
- Hypoglycaemia (AE) ([8]; 2.5 mg): 92.3 (12) % (n) of participants
- Hypoglycaemia requiring assistance, rate ([8]; 2.5 mg): 0 (0) episodes per 30 days per participant
- Hypoglycaemia requiring assistance, total number of episodes ([8]; 2.5 mg): 0 (0) episodes
- Ketoacidosis ([8]; 2.5 mg): 0 (0) % (n) of participants
- Symptomatic hypoglycaemia with PG <54 mg/dL, rate ([8]; 2.5 mg): 1.5 episodes per 30 days per participant
- Symptomatic hypoglycaemia with PG <54 mg/dL, total number of episodes ([8]; 2.5 mg): 18 episodes
- Symptomatic hypoglycaemia with PG ≥54 and ≤70 mg/dL, rate ([8]; 2.5 mg): 1.8 episodes per 30 days per participant
- Symptomatic hypoglycaemia with PG ≥54 and ≤70 mg/dL, total number of episodes ([8]; 2.5 mg): 22 episodes
- participants with genital infection (vulvovaginal candidiasis of mild intensity) ([8]; 2.5 mg): 1 participants
- ≥1 AE ([8]; 2.5 mg): 92.3 (12) % (n) of participants
- ≥1 AE leading to discontinuation ([8]; 2.5 mg): 0 (0) % (n) of participants
- ≥1 Drug-related AE ([8]; 2.5 mg): 84.6 (11) % (n) of participants
- ≥1 Serious AE ([8]; 2.5 mg): 0 (0) % (n) of participants
- ≥1 Severe AE ([8]; 2.5 mg): 0 (0) % (n) of participants
- Asymptomatic hypoglycaemia with PG ≤70 mg/dL, rate ([8]; 10 mg): 6.7 episodes per 30 days per participant
- Asymptomatic hypoglycaemia with PG ≤70 mg/dL, total number of episodes ([8]; 10 mg): 78 episodes
- Death ([8]; 10 mg): 0 (0) % (n) of participants
- Decreased renal function ([8]; 10 mg): 0 (0) % (n) of participants
- Events consistent with UTI ([8]; 10 mg): 0 (0) % (n) of participants
- Events consistent with genital infection ([8]; 10 mg): 0 (0) % (n) of participants
- Events consistent with volume depletion ([8]; 10 mg): 0 (0) % (n) of participants
- Hepatic injury ([8]; 10 mg): 0 (0) % (n) of participants
- Hypoglycaemia (AE) ([8]; 10 mg): 100 (12) % (n) of participants
- Hypoglycaemia requiring assistance, rate ([8]; 10 mg): 0 (0) episodes per 30 days per participant
- Hypoglycaemia requiring assistance, total number of episodes ([8]; 10 mg): 0 (0) episodes
- Ketoacidosis ([8]; 10 mg): 0 (0) % (n) of participants
- Symptomatic hypoglycaemia with PG <54 mg/dL, rate ([8]; 10 mg): 2.7 episodes per 30 days per participant
- Symptomatic hypoglycaemia with PG <54 mg/dL, total number of episodes ([8]; 10 mg): 31 episodes
- Symptomatic hypoglycaemia with PG ≥54 and ≤70 mg/dL, rate ([8]; 10 mg): 3.9 episodes per 30 days per participant
- Symptomatic hypoglycaemia with PG ≥54 and ≤70 mg/dL, total number of episodes ([8]; 10 mg): 45 episodes
- ≥1 AE ([8]; 10 mg): 100 (12) % (n) of participants
- ≥1 AE leading to discontinuation ([8]; 10 mg): 0 (0) % (n) of participants
- ≥1 Drug-related AE ([8]; 10 mg): 100 (12) % (n) of participants
- ≥1 Serious AE ([8]; 10 mg): 0 (0) % (n) of participants
- ≥1 Severe AE ([8]; 10 mg): 0 (0) % (n) of participants
- Asymptomatic hypoglycaemia with PG ≤70 mg/dL, total number of episodes ([8]; 25 mg): 140 episodes
- Death ([8]; 25 mg): 0 (0) % (n) of participants
- Decreased renal function ([8]; 25 mg): 0 (0) % (n) of participants
- Events consistent with UTI ([8]; 25 mg): 0 (0) % (n) of participants
- Events consistent with genital infection ([8]; 25 mg): 8.3 (1) % (n) of participants
- Events consistent with volume depletion ([8]; 25 mg): 0 (0) % (n) of participants
- Hepatic injury ([8]; 25 mg): 0 (0) % (n) of participants
- Hypoglycaemia (AE) ([8]; 25 mg): 100 (12) % (n) of participants
- Hypoglycaemia requiring assistance, rate ([8]; 25 mg): 0 (0) episodes per 30 days per participant
- Hypoglycaemia requiring assistance, total number of episodes ([8]; 25 mg): 0 (0) episodes
- Ketoacidosis ([8]; 25 mg): 0 (0) % (n) of participants
- Symptomatic hypoglycaemia with PG <54 mg/dL, rate ([8]; 25 mg): 1.8 episodes per 30 days per participant
- Symptomatic hypoglycaemia with PG <54 mg/dL, total number of episodes ([8]; 25 mg): 21 episodes
- Symptomatic hypoglycaemia with PG ≥54 and ≤70 mg/dL, rate ([8]; 25 mg): 1.0 episodes per 30 days per participant
- Symptomatic hypoglycaemia with PG ≥54 and ≤70 mg/dL, total number of episodes ([8]; 25 mg): 12 episodes
- participants with genital infection (vulvovaginal candidiasis of mild intensity) ([8]; 25 mg): 1 participants
- ≥1 AE ([8]; 25 mg): 100 (12) % (n) of participants
- ≥1 AE leading to discontinuation ([8]; 25 mg): 0 (0) % (n) of participants
- ≥1 Drug-related AE ([8]; 25 mg): 91.7 (11) % (n) of participants
- ≥1 Serious AE ([8]; 25 mg): 0 (0) % (n) of participants
- ≥1 Severe AE ([8]; 25 mg): 0 (0) % (n) of participants
- DKA events (investigator-reported or adjudicated) ([8]; all doses): No events meeting the criteria for DKA were reported
- tolerability ([8]; all three doses (2.5, 10, 25 mg)): generally well tolerated
- changes from baseline in laboratory safety parameters (overall) [9]: no significant changes from baseline
- reduction of incident or worsening nephropathy [10]: 39%
- reduction of risk of cardiovascular death [10]: 38%
- adjusted effect on UGE [11]: 80.9 g/24 h

Structure (SMILES): CCOc1ccc(Cc2cc([C@@H]3O[C@H](SC)[C@@H](O)[C@H](O)[C@H]3O)ccc2Cl)cc1 [sotagliflozin]
- DKA [12]: 21 [3.0%] participants [%]
